Beta2AR agonist: agonists of human beta-2 adrenergic receptor inducing internalization. P07550. Am2.2-beta2AR cells, FAP receptor internalization, flow cytometry. response, % (no concentration beside the values). 0.43% of 340,000 active;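 active = response above a set limit, near 3 SD of response in nonfluorescent compounds, cut at about 42% in these data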
H9c2 TAG inh: inhibitors of triacylglycerol accumulation. H9c2 cells, Nile Red lipid (TAG) fluorescence; cells loaded with 200 µM oleic acid. inhibition, % at 12.5 µM. 0.66% of 230,000 active;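 active = pattern-corrected inhibition of lipid staining of at least 50% with the nuclear-stain viability signal not falling by more than 50%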;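 note: 0% = DMSO wells and 100% = triacsin C control wells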
Hep lipid drop: modulators of hepatic lipid droplet formation; AML12 mouse hepatocytes, oleate lipid droplets, BODIPY imaging; inhibition, % at 6.5 µM; 0.4% of 240,000 active; AID 1656;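 active = lipid droplet intensity inhibited by at least 50%, with more than 500 cells counted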
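Material – AML12 mouse liver cells · Also added – oleate loading, 100 µM · Compound dosing – 6.5 µM single-point dosing · Times – overnight treatment with compound plus oleate · Measured by – fluorescence imaging, 20x objective, two fields per well · Read-out – percent inhibition of filter-corrected integrated lipid droplet intensity per well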
GRK2 aptamer HTS: blocks RNA aptamer binding to human GRK2 | inhibition of aptamer binding, % at 10 µM | P25098 | bead flow cytometry, FAM-aptamer displacement from GRK2 | AID 488847 | 0.59% of 330,000 active;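 active = inhibition of aptamer binding above 40%, roughly 3 SD of noise, on plates passing a quality check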;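 note: median bead fluorescence of bound FAM aptamer so fluorescent compounds give negative values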
Target sequence (P25098 whole entry, looked up): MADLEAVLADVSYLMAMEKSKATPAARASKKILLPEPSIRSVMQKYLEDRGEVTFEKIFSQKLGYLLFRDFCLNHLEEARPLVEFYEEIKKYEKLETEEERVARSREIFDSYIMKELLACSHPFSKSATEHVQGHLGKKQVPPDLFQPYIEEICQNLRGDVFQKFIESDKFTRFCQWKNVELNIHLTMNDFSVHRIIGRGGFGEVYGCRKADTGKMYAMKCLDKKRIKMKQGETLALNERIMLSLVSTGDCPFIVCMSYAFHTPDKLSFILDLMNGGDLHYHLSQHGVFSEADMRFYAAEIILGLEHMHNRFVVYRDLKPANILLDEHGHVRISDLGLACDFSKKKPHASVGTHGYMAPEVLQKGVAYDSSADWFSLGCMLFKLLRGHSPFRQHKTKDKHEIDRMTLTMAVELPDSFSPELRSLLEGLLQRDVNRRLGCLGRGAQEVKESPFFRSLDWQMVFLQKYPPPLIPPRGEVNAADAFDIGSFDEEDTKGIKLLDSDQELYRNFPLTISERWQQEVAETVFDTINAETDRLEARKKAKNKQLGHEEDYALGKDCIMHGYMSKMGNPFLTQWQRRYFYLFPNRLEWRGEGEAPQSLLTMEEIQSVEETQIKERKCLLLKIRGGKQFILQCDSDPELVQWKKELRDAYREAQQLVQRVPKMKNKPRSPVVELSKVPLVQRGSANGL
Arrestin-AP2 inh: blocks beta-arrestin peptide binding to AP2 adaptin. FITC-arrestin peptide / GST-AP2 beads, flow cytometry; AP2 beta2 appendage carries R879A mutation. inhibition, % at 10 µM. 0.31% of 340,000 active. AID 504490;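 active = inhibition above a set limit, near 3 SD of compounds lacking own fluorescence, cut at about 54% in these data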;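 note: plate controls were DMSO wells for no effect and 5 µM unlabelled arrestin peptide for full effect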
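System: GST-AP2 R879A glutathione beads. Medium: PBS with 0.05% Tween 20 and 0.1% BSA. Also added: FITC-arrestin peptide, 50 nM. Incubation: 12 min plus 1 h, RT. Measured by: high-throughput flow cytometry of beads, ex 488, em 535 nm. Evaluation: percent drop in bead-associated FITC signal.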
NTR1 agonist: activates human neurotensin receptor 1; AID 493036; 0.17% of 330,000 active; activation, % at 20 µM; NTR1-U2OS beta-arrestin-GFP spot imaging, agonist mode; P30989;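 active = activation at or above 40% of the spot to cytoplasm intensity ratio, with at least 20 cells analyzed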;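 note: 0% = DMSO without peptide and 100% = 100 nM NTR1 peptide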
Lipid drop inh: hepatic lipid droplet formation inhibition, confirmed | shares compounds with Hep lipid drop | AML12 mouse hepatocytes, BODIPY lipid droplet imaging; droplets induced with 100 µM oleic acid | inhibition, % at 5.2 µM | 65% of 870 active | AID 463183;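 active = inhibition of lipid droplet metric at least 50%, with more than 300 cells in each of four replicates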;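 note: plate controls were DMSO with oleic acid for no effect and 5 µM Triacsin-C for full effect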
AML12 cytotox: AML12 hepatocyte cytotoxicity (counter-screen) | AML12 mouse hepatocytes, DAPI nuclear morphology cytotoxicity imaging; hits give high values; cells fed 100 µM oleate overnight | z-score at 5 µM | 3% of 870 active | AID 463200 | shares compounds with Hep lipid drop; in the data active = z-score above about 6.3;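 note: compound exposure lasted overnight at 37 °C before fixation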
AML12 tox conf: AML12 hepatocyte cytotoxicity, confirmed; shares compounds with Hep lipid drop; AML12 mouse hepatocyte viability, ATP luminescence; cells loaded with 100 µM oleic acid; cytotoxicity, % at 50 µM; 530 tested, under 10 active; AID 463219;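 active = cytotoxicity above 50% in each of four replicates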;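 note: compound exposure lasted overnight at 37 °C before the ATP read; 0% = DMSO-treated cells and 100% = wells with no cells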
GRK2 CP1: confirmation of human GRK2 inhibitors displacing RNA aptamer. 4% of 2,000 active. AID 504451. bead-bound GRK2, FAM-aptamer displacement, flow cytometry. shares compounds with GRK2 aptamer HTS. aptamer displacement, % at 10 µM;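 active = aptamer displacement above 40%, near three times the noise of non-fluorescent compounds, on plates passing quality checks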;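 note: negative values mostly reflect intrinsic compound fluorescence rather than true enhancement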
Aptamer quench 1: quenches fluorescent RNA aptamer, GRK2 hit artifact; 110 tested, under 10 active; AID 504521; shares compounds with GRK2 aptamer HTS; fluorescence change (kMESF span), kMESF (test concentration not listed); Fluorescent RNA aptamer beads, quenching, flow cytometry; hits give high values;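 active = compounds whose bead fluorescence drops by more than 37 kMESF across the dose range, marking them as dye quenchers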
Aptamer quench SP: quenches fluorescent RNA aptamer, GRK2 hit artifact. 2,000 tested, under 10 active. Carboxyfluorescein RNA aptamer on beads, flow cytometry quenching; hits give low values. AID 504580. fluorescence response (% of DMSO), % at 10 µM. shares compounds with GRK2 aptamer HTS;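 active = compounds that quench the bead-bound fluorescent RNA probe, cutting fluorescence to under half of the solvent control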;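 note: counterscreen run without GRK2 so only probe quenching by compound is measured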
GRK2 confirm 2: confirmation of human GRK2 inhibitors binding RNA aptamer site; 360 tested, under 10 active; bead-bound GRK2, FAM-aptamer displacement, flow cytometry; inhibition of aptamer binding, % at 10 µM; shares compounds with GRK2 aptamer HTS;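 active = inhibition of aptamer binding above 40%, about triple the noise seen with nonglowing compounds, on plates passing quality control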;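 note: negative values mostly come from compounds that fluoresce themselves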
FAM quench CP2: quenches fluorescent RNA aptamer, GRK2 hit artifact | fluorescence response vs DMSO, % at 10 µM | shares compounds with GRK2 aptamer HTS | AID 588494 | carboxyfluorescein RNA aptamer beads, flow cytometry quenching; hits give low values | 360 tested, under 10 active;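 active = response vs DMSO under 50%, meaning signal dropped by over half, treated as fluorescence quencher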;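 note: labelled aptamer on streptavidin beads without GRK2 as a quench counter-screen; 100% = bead fluorescence of DMSO wells and lower means quenching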
Active calls of the source: *; · = no result shown. Most compounds without a hit are left out; they make up all but 2% or so of the library.

SMILES | Beta2AR agonist | H9c2 TAG inh | Hep lipid drop | GRK2 aptamer HTS | Arrestin-AP2 inh | NTR1 agonist | GRK2 CP1 | Aptamer quench SP | others
CN1[C@H]2CC[C@@H]1C(C(=O)N1CCOCC1)=C(O)C2 | -2.8 | 4.2 | · | 2.0 | 2.5 | -1.8 | · | ·
N#CCCn1cc(C(=O)Nc2ccc([N+](=O)[O-])cc2)c(-c2ccc3c(c2)OCCO3)n1 | -5.3 | 2.4 | 7.9 | 66.0* | · | -1.3 | · | · | GRK2 confirm 2=21.6;FAM quench CP2=100.0
O=[N+]([O-])c1c(Cl)c(Cl)c(Cl)c(Cl)c1Cl | 4.2 | -10.7 | · | · | -10.1 | · | · | ·
CC12CCC(=O)C=C1CCC1C2CCC2(C)C1CCC2(O)CC#N (stereo not drawn) | -5.5 | -11.1 | · | · | -6.7 | · | · | ·
CCN(CC)CCC(=O)O[C@H]1CC[C@]2(C)C3CC[C@@]4(C)C(CC[C@]4(C)O)C3CC[C@H]2C1 (stereo partly drawn) | -9.9 | 4.2 | · | 0.0 | 31.4 | 1.5 | · | ·
O=c1[nH]c(=O)n(Cc2ccco2)c(O)c1C=NCc1ccc2c(c1)OCO2 | 12.1 | · | · | 0.0 | -7.8 | -0.4 | 0.8 | 102.2
C[C@]12CCC3C(CCC4=C/C(=N/OCC(=O)NC(CCC(N)=O)C(=O)O)CC[C@@]43C)C1CCC2O (stereo partly drawn) | 2.9 | · | -19.3 | 0.0 | 6.0 | 1.6 | 3.2 | 98.7
COC(=O)c1ccc(NC(=O)NC(=O)Oc2ccccc2)cc1 | 1.5 | -0.5 | · | 81.0* | -29.4 | -0.9 | -0.6 | 97.7
Nc1cc(Cl)c2nonc2c1[N+](=O)[O-] | 72.7* | · | 112.8* | 0.0 | -3.7 | · | · | · | Lipid drop inh=-20.8;AML12 cytotox=2.48
CN1CCCC1c1ccc(=O)[nH]c1 (stereo not drawn) | 2.4 | -10.9 | · | · | 11.1 | · | · | ·
Cc1ccc(NC(=O)c2cn(CCC#N)nc2-c2ccc3c(c2)OCCO3)c([N+](=O)[O-])c1 | -21.8 | · | -25.7 | 3.0 | 1.3 | 6.9 | · | ·
CC(C)OCCCNC(=O)c1c(N)n(CC2CCCO2)c2nc3ccccc3nc12 (stereo not drawn) | -13.3 | · | 51.0* | 4.0 | 10.0 | 6.6 | · | · | Lipid drop inh=60.1;AML12 cytotox=-0.589;AML12 tox conf=1.9
CN1CCN(c2ccc(C(N)=O)cc2N)CC1 | 0.3 | 17.6 | · | 43.0* | 1.2 | 0.0 | -1.5 | 101.5
CCN(CC)c1ccc(N=Cc2c(O)n(-c3ccccc3C)c(=O)[nH]c2=O)cc1 | 11.4 | · | -1.2 | 27.0 | -6.0 | 1.0 | 0.4 | 107.2
Cc1cc(NC(=O)CCl)on1 | 5.9 | 4.7 | -1.5 | 3.0 | -4.2 | -1.0 | · | ·
CN(C)c1ccc(/C=C/C=C/c2sc3ccccc3[n+]2C)cc1 | 16.8 | -1.9 | -119.1 | 0.0 | -9.4 | 2.5 | · | ·
CCCCn1c(O)c(C=NCc2ccc3c(c2)OCO3)c(=O)[nH]c1=O | 1.6 | 0.8 | 19.3 | 94.0* | 32.8 | 1.1 | -1.0 | 96.3
COc1ccccc1-n1c(O)c(C=NCc2ccc3c(c2)OCO3)c(=O)[nH]c1=O | 2.7 | -1.3 | -4.7 | 1.0 | -1.6 | 0.3 | · | ·
O=C(Nc1ccccc1)Oc1ccccc1 | 12.7 | · | -0.1 | 3.0 | -3.9 | 0.7 | · | ·
CC(=O)NCC1=C(c2cccc3ccccc23)C[C@@H]2CC[C@H]1N2Cc1ccco1 | · | -11.1 | · | · | · | · | · | ·
CC12C=CC(=O)C=C1CC(O)C1C2CCC2(C)C1CCC2(C)O (stereo not drawn) | -5.7 | -6.1 | · | · | -26.1 | · | · | ·
COc1nc(C)nc(NC(=O)NS(=O)(=O)c2ccccc2Cl)n1 | -1.6 | -1.6 | · | 0.0 | -4.1 | -1.8 | · | ·
CC(=Nc1ccc2c(c1)CCC2)c1c(O)n(C2CCCCC2)c(=O)[nH]c1=O | -9.2 | · | · | 0.0 | 34.0 | 13.1 | · | ·
CCOc1ccccc1-n1c(O)c(C=Nc2ccc(N(CC)CC)cc2)c(=O)[nH]c1=O | 35.1 | 21.8 | · | 1.0 | 6.8 | 1.0 | · | ·
CCN1/C(=C\C=C\C2=[N+](CC)c3ccccc3C2(C)C)C(C)(C)c2ccccc21 | -565.6 | -258.5 | -169.6 | 70.0* | 17.1 | -4.9 | 23.8 | 99.6
SMILES | Beta2AR agonist | H9c2 TAG inh | Hep lipid drop | GRK2 aptamer HTS | Arrestin-AP2 inh | NTR1 agonist | GRK2 CP1 | Aptamer quench SP | others
NCCc1c[nH]c2ccccc12 | 4.8 | · | 17.0 | 62.0* | 3.7 | 6.7 | -6.5 | 99.6
CCC(=Nc1ccc2c(c1)CCC2)c1c(O)n(C2CCCCC2)c(=O)[nH]c1=O | -7.3 | · | · | 100.0* | 0.2 | 14.0 | 0.9 | 108.2
COC(=O)C1=C(c2ccc(OC)c(OC)c2)C[C@@H]2CC[C@H]1N2C(=O)NC1CCCCC1 | -12.2 | 0.6 | · | 1.0 | 18.8 | 6.0 | · | ·
CC[C@@H](O)C[C@H]1CCC[C@@]2(C[C@@H]3OC(=O)/C=C/[C@@](C)(O)[C@@H](O)[C@H](C)[C@@H](O)[C@H](OC4CCC(N(C)C)C(C)O4)[C@@H](O)[C@](C)(O)CCCCC/C=C/[C@@H]4CC(C)(C)O[C@@]4(O)C[C@H](O2)[C@H]3C)O1 (stereo partly drawn) | 18.9 | 57.6* | · | · | -13.9 | · | · | ·
CC[n+]1c(/C=C/N(C)c2ccccc2)sc2ccc(Cl)cc21 | 0.2 | · | · | 92.0* | -1.9 | 1.5 | 41.4* | 107.7 | Aptamer quench 1=25.5
CN1CCN(C(=O)COc2ccc(S(=O)(=O)N(C)Cc3ccccc3)cc2)CC1 | -10.2 | · | 19.1 | 54.0* | 21.9 | 0.0 | -22.2 | 150.8
C[C@]12CCC3C(CCC4=C/C(=N/OCC(=O)NC(CCC(=O)O)C(=O)O)CC[C@@]43C)C1CCC2O (stereo partly drawn) | 14.1 | · | · | 0.0 | 2.2 | 0.2 | · | ·
C#CC[N+]1(C)C2CCC1CC(O)C2 (stereo not drawn) | 2.9 | -2.5 | 4.9 | 3.0 | 28.0 | 1.5 | · | ·

Assay outcomes from PubChem.
